Results published in PMC8606101 (The Biochemical journal, 2017).
Entries after “also recorded” stand apart in the source; their conditions may differ. Read-outs that look alike come from different tables or passages of the source. One block for each molecule: values may come before it.

What was measured:
ADAM9 = biological target: T1, ADAM9 (Mus musculus, UniProt Q61072); format: cell-based; conditions: for dose dependence of inhibition of ADAM9-dependent release of EphB4-AP: titration; for stimulation of ADAM9-dependent shedding of EphB4-AP: 20 ng/ml PMA, 100 μM PV or 2.5 μM IO, 30 minutes
T1 sequence (Q61072 30-845): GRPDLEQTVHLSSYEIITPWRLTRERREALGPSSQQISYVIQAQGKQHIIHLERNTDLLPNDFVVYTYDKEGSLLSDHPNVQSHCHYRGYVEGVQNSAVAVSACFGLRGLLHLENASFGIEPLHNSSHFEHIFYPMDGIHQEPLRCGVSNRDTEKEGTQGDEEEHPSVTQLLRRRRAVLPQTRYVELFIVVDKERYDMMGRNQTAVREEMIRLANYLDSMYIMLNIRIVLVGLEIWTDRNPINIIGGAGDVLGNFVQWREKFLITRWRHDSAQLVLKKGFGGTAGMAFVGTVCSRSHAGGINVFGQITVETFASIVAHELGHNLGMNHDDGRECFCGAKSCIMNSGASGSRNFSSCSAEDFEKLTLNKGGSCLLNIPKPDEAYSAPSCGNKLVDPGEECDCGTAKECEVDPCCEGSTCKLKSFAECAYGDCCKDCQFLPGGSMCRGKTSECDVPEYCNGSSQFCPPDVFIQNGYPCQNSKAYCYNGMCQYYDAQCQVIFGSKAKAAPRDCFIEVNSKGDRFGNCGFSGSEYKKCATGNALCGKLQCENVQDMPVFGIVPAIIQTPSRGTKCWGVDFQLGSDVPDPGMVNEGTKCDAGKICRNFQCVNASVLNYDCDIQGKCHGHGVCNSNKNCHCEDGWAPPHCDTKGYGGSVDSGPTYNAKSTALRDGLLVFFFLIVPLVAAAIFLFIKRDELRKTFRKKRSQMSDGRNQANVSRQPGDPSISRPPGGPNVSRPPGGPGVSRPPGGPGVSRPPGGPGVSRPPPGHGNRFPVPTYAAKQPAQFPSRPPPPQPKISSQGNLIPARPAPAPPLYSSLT

ADAM10 [1] = conditions: cited from earlier work; for IC50: read-out: Potency (IC50/inhibition constant) ADAM10, cell-based
[2] = system: recombinant soluble ADAM9; conditions: cited from earlier work; for Ki: read-out: Ki recombinant soluble ADAM9; for inhibition of recombinantly expressed ADAM9: concentrations up to 200 nM
ADAM17 = conditions: 1 μM; cited from earlier work
ADAM10 [3] = biological target: T2, ADAM10 (Mus musculus, UniProt O35598); assay: ADAM10-dependent shedding of BTC-AP in wild type mEFs; format: cell-based; conditions: WT mEFs, Supplementary Figure 2
T2 sequence (O35598 215-749): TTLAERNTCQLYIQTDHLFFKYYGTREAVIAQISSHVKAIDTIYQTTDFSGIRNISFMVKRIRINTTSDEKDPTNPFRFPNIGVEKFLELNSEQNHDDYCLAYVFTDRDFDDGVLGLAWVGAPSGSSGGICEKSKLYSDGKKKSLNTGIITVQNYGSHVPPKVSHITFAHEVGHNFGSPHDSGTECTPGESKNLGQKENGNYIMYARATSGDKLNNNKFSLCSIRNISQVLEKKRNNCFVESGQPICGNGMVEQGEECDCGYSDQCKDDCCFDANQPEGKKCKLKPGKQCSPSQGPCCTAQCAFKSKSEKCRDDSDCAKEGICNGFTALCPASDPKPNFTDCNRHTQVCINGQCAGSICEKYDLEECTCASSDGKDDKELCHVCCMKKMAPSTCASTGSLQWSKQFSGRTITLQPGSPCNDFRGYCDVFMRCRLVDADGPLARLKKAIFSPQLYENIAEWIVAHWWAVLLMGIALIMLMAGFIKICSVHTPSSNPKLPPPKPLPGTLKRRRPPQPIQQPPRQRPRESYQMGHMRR
Procedure, shortened: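 Wild-type mEFs were transiently transfected with AP-tagged betacellulin using Lipofectamine2000. Cells were washed 1 h in OptiMEM, then given fresh OptiMEM with or without test compound for 30 min to 2 h. AP activity was measured colorimetrically in supernatant and lysate from three identical wells. Shedding = supernatant AP / (lysate + supernatant AP).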

ADAM12 = conditions: read-out: Potency (IC50/inhibition constant) ADAM12, cell-based; cited from earlier work
[4] = system: EphB4-AP background shedding; assay: Basal/background EphB4-AP shedding in cells expressing inactive ADAM9 E>A; format: cell-based, mouse; conditions: for effect on EphB4-AP shedding in the absence of active A9 (EA9 cells): 20 ng/ml PMA, 100 μM PV or 2.5 μM IO, 30 minutes
Procedure, shortened: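 Adam10/17-/- mEFs were co-transfected (Lipofectamine2000) with ADAM9 E>A plasmid (1.5 µg per 6-well well) and EphB4-AP (1 µg). After a 1 h OptiMEM wash, cells were held in fresh OptiMEM ± stimuli or inhibitor. Times were 30 min for stimuli (pervanadate freshly made from vanadate + H2O2) and 2 h for inhibitors. Readout was colorimetric AP in supernatant/(lysate+supernatant), as fold over untreated cells; mean ± SEM, ≥3 experiments, Dunnett's test.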

ADAM15 = conditions: read-out: Potency (IC50/inhibition constant) ADAM15, cell-based; cited from earlier work

IC50 (ADAM9): 50 nM
Molecule: CNC(=O)[C@H](Cc1ccccc1)NC(=O)[C@H](CC(C)C)[C@H](CSc1cccs1)C(=O)NO [Batimastat/BB94, Batimastat]
IC50 (ADAM10 [1]): ~200 nM

effect on ADAM9-mediated shedding of EphB4-AP (ADAM9; concentrations of up to 10 μM, Adam10/17−/− mEFs): did not block
effect on ADAM9-dependent processing of EphB4-AP (ADAM9; concentrations up to 5 μM): did not block
lowest concentration inhibiting shedding of the ADAM10 substrate betacellulin-AP (ADAM10 [3]): 0.04 µM
Molecule: CNC(=O)[C@@H](NC(=O)[C@H](CCCc1ccccc1)[C@H](C)N(O)C=O)C(C)(C)C [GI254023X]
IC50 ([2]; read-out: IC50 soluble ADAM9, biochemical assays): 280 ± 110 nM
block of ADAM17 in cell-based assays (ADAM17): not ADAM17
block of ADAM10 in cell-based assays (ADAM10 [1]; 1 μM): blocks ADAM10

IC50 (ADAM9): 720 nM
dose dependence of inhibition of ADAM9-dependent release of EphB4-AP (ADAM9; Adam10/17−/− mEFs, 2 hours): dose-dependent manner
Molecule: CNC(=O)[C@H](Cc1c[nH]c2ccccc12)NC(=O)[C@@H](CC(=O)NO)CC(C)C [GM6001]
IC50 (ADAM12): 5930 nM

IC50 (ADAM9): 130 nM
dose dependence of inhibition of ADAM9-dependent release of EphB4-AP (ADAM9; Adam10/17−/− mEFs, 2 hours): dose-dependent manner
Molecule: CNC(=O)[C@@H](NC(=O)[C@H](CC(C)C)[C@H](O)C(=O)NO)C(C)(C)C [Marimastat]
Ki ([2]; biochemical assays): 274 nM

Molecule: CCCCCCCCCCCCCC(=O)O[C@@H]1[C@@H](C)[C@@]2(O)[C@@H](C=C(CO)C[C@]3(O)C(=O)C(C)=C[C@@H]23)[C@@H]2C(C)(C)[C@]12OC(C)=O [PMA, phorbol-12 myristate 13-acetate]
stimulation of ADAM9-dependent shedding of EphB4-AP (ADAM9; Adam10/17−/− mEFs): did not enhance
effect on EphB4-AP shedding in the absence of active A9 (EA9 cells) [4]: had no effect

dose dependence of inhibition of ADAM9-dependent release of EphB4-AP (ADAM9; Adam10/17−/− mEFs, 2 hours): dose-dependent manner
Molecule: CC(C)C[C@H](CC(=O)NO)C(=O)N[C@H](C(=O)N[C@@H](C)C(=O)NCCN)C(C)(C)C [TAPI-2]
Ki ([2]; biochemical assays): 17 nM

Molecule: C[C@H](CCC(=O)O)C[C@H](C)C[C@H](C)C(=O)/C=C(\O)[C@H](C)C[C@H](C)C/C=C/[C@@H](C)[C@@H](O)[C@@H](C)[C@@H](O)C[C@@H]1CC[C@@](C)([C@H]2CC[C@@](C)([C@@H](C)O)O2)O1 [ionomycin]
stimulation of ADAM9-dependent shedding of EphB4-AP (ADAM9; Adam10/17−/− mEFs): not responsive
effect on EphB4-AP shedding in the absence of active A9 (EA9 cells) [4]: had no effect

lowest concentration effectively inhibiting ADAM9 activity (ADAM9; increasing inhibition between 1 and 10 μM): 0.5 µM
Molecule: GW280264X

Molecule: TIMP-1: tissue inhibitor of metalloproteinases 1
inhibition of recombinantly expressed ADAM9 [2]: not inhibited
effect on ADAM9-dependent increase in EphB4-AP shedding (ADAM9; concentrations up to 20 nM, Adam10/17−/− mEFs, 2 hours): not significantly affected; also recorded: did not affect
effect on EphB4 background shedding in EA9 expressing cells ([4]; up to 20 nM, Adam10/17−/− mEFs, 2 hours): no significant effect
IC50 (ADAM10 [1]): < 1 nM

stimulation of ADAM9-dependent shedding of EphB4-AP (ADAM9; Adam10/17−/− mEFs): not responsive
Molecule: pervanadate
effect on EphB4-AP shedding in the absence of active A9 (EA9 cells) [4]: had no effect

reduction of the activity of ADAM9 (ADAM9; 10 nM): 40-50%
reduction of the activity of ADAM9 (ADAM9; 20 nM): 75%
effect on ADAM9-dependent EphB4-AP shedding (ADAM9; 20 nM, Adam10/17−/− mEFs, 2 hours): strongly
B1: TIMP-3: tissue inhibitor of metalloproteinases 3 (protein, UniProt P35625 24-211, looked up)
Metalloproteinase inhibitor 3: CTCSPSHPQDAFCNSDIVIRAKVVGKKLVKEGPFGTLVYTIKQMKMYRGFTKMPHVQYIHTEASESLCGLKLEVNKYQYLLTGRVYDGKMYTGLCNFVERWDQLTLSQRKGLNYRYHLGCNCKIKSCYYLPCFVTSKNECLWTDMLSNFGYPGYQSKHYACIRQKGGYCSWYRGWAPPDKSIINATDP
inhibition of recombinantly expressed ADAM9 [2]: not inhibited
effect on ADAM9-dependent EphB4-AP shedding (ADAM9; 10 nM, Adam10/17−/− mEFs, 2 hours): inhibited ADAM9 partially; also recorded: partially blocked
IC50 (ADAM15): ~20 nM
IC50 (ADAM10 [1]): < 1 nM
